Data published in ChEMBL document CHEMBL4346746, “Inhibition of 3-phosphoglycerate dehydrogenase (PHGDH) by indole amides abrogates de novo serine synthesis in cancer cells” (Bioorg Med Chem Lett, 2019).
Active and inactive are the calls of the source. No cut-off for these calls is given here.

Experiments:
[1] = target: T1, Malate dehydrogenase, cytoplasmic (Homo sapiens, UniProt P40925); test: Inhibition of recombinant human MDH1 expressed in Escherichia coli using malate as substrate incubated for 30 mins followed by substrate addition
T1 sequence (P40925 whole entry): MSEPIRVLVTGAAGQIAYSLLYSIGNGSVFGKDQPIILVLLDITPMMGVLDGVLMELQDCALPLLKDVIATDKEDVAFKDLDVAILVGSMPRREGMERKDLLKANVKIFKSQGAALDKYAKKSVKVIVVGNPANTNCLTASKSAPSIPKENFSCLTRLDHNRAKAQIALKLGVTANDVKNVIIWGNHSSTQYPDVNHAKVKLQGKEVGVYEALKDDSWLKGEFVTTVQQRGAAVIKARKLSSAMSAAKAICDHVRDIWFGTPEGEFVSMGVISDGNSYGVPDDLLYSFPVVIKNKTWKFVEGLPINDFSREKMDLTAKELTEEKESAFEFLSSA

[2] = target: T2, D-3-phosphoglycerate dehydrogenase (Homo sapiens) (UniProt O43175); test: Inhibition of PHGDH-mediated serine synthesis in human Carney cells in serine free medium at 10 uM preincubated for 1 hr followed by 13C6 labelled glucose addition and measured after 2 hrs by LC/MS analysis based 13C6-Glucose tracing assay relative control; format: cell-based
T2 sequence (whole entry): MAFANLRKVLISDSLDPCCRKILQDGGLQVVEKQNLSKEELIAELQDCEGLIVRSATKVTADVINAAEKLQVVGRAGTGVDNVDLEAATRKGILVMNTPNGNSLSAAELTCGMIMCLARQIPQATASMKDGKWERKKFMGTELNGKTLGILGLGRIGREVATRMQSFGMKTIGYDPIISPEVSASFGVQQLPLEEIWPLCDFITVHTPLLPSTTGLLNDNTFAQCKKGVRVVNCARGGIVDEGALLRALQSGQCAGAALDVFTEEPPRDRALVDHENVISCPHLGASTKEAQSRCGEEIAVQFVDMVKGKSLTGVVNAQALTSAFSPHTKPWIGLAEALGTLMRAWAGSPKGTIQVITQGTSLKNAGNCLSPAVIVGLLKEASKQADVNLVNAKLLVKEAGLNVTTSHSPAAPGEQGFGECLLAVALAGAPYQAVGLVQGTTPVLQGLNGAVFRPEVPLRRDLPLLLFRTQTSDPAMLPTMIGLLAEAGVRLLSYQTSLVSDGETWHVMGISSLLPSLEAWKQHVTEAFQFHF
Method in brief: (§1)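 Carney cells were pretreated with inhibitor for 1 h in the presence of 12C3-serine, then washed. They were labelled with 13C6-glucose medium for 2 h with inhibitor still present. 13C incorporation into serine was read by LC-MS; 3-PG and pyruvate labelling were also monitored.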

[3] = target: Isocitrate dehydrogenase [NADP] cytoplasmic (Homo sapiens, UniProt O75874); test: Inhibition of recombinant human IDH1 expressed in Escherichia coli using isocitrate as substrate incubated for 30 mins followed by substrate addition
[4] = Effect on 3-PG level in human Carney cells in serine free medium assessed as 13C-labeling of 3-PG at 0.1 to 20 uM preincubated for 1 hr followed by 13C6 labelled glucose addition and measured after 2 hrs by LC/MS analysis; format: ADME, cell-based
Method in brief: (§2)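 Carney cells were pretreated with inhibitor for 1 h in the presence of 12C3-serine, then washed. They were labeled with 13C6-glucose medium for 2 h with inhibitor still present. Label incorporation into 3-PG and pyruvate was measured by LC-MS, alongside serine labeling as the pathway read-out.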

Homo sapiens = species: Homo sapiens; test: Antiproliferative activity against human Carney cells in serine free medium at 2 uM with media and test compound change for every 2 days and measured every 6 hrs by automated microscopic method; format: functional, cell-based
[5] = Effect on pyruvate level in human Carney cells in serine free medium assessed as 13C-labeling of pyruvate at 0.1 to 20 uM preincubated for 1 hr followed by 13C6 labelled glucose addition and measured after 2 hrs by LC/MS analysis; format: ADME, cell-based; method in brief: as §2
[6] = target: T3, D-3-phosphoglycerate dehydrogenase (Homo sapiens, UniProt O43175); test: Inhibition of PHGDH (unknown origin) using 140 nM of PHGDH and 3-PG as substrate incubated for 20 mins in presence of NAD+, PSAT1, PSPH by diaphorase and resazurin dye based fluorescence assay
T3 sequence (O43175 whole entry): T2 sequence (whole entry)

[7] = Effect on 3-PG level in human Carney cells in serine free medium assessed as 13C-labeling of 3-PG at 0.1 to 10 uM preincubated for 1 hr followed by 13C6 labelled glucose addition and measured after 2 hrs by LC/MS analysis; format: ADME, cell-based; method in brief: as §2
[8] = Effect on pyruvate level in human Carney cells in serine free medium assessed as 13C-labeling of pyruvate at 0.1 to 10 uM preincubated for 1 hr followed by 13C6 labelled glucose addition and measured after 2 hrs by LC/MS analysis; format: ADME, cell-based; method in brief: as §2
[9] = target: T2, D-3-phosphoglycerate dehydrogenase (Homo sapiens); test: Inhibition of PHGDH-mediated serine synthesis in human Carney cells in serine free medium at uM preincubated for 1 hr followed by 13C6 labelled glucose addition and measured after 2 hrs by LC/MS analysis based 13C6-Glucose tracing assay relative control; format: cell-based; conditions: concentration not given here; method in brief: as §1
[10] = target: T2, D-3-phosphoglycerate dehydrogenase (Homo sapiens); test: Inhibition of PHGDH-mediated serine synthesis in human Carney cells in serine free medium at 1 uM preincubated for 1 hr followed by 13C6 labelled glucose addition and measured after 2 hrs by LC/MS analysis based 13C6-Glucose tracing assay relative control; format: cell-based; method in brief: as §1
[11] = target: L-lactate dehydrogenase A chain (Homo sapiens, UniProt P00338); test: Inhibition of recombinant human LDHA expressed in Escherichia coli using lactate as substrate incubated for 30 mins followed by substrate addition
[12] = target: T2, D-3-phosphoglycerate dehydrogenase (Homo sapiens); test: Inhibition of PHGDH-mediated serine synthesis in human Carney cells in serine free medium up to 40 uM preincubated for 1 hr followed by 13C6 labelled glucose addition and measured after 2 hrs by LC/MS analysis based 13C6-Glucose tracing assay; format: cell-based; method in brief: as §1
[13] = Effect on 3-PG level in human Carney cells in serine free medium assessed as 13C-labeling of 3-PG at 1 to 40 uM preincubated for 1 hr followed by 13C6 labelled glucose addition and measured after 2 hrs by LC/MS analysis; format: ADME, cell-based; method in brief: as §2
[14] = target: T2, D-3-phosphoglycerate dehydrogenase (Homo sapiens); test: Mixed type inhibition of PHGDH (unknown origin) assessed as rightward shift in substrate Km using 3-PG as substrate incubated for 20 mins in presence of , PSAT1, PSPH and varying NAD+ by diaphorase and resazurin dye based fluorescence assay
[15] = target: T2, D-3-phosphoglycerate dehydrogenase (Homo sapiens); test: Mixed type inhibition of PHGDH (unknown origin) assessed as decrease in substrate Vmax 3-PG as substrate incubated for 20 mins in presence of , PSAT1, PSPH and varying NAD+ by diaphorase and resazurin dye based fluorescence assay
[16] = target: T3, D-3-phosphoglycerate dehydrogenase; test: Inhibition of PHGDH (unknown origin) using 11 nM of PHGDH and 3-PG as substrate incubated for 20 mins in presence of NAD+, PSAT1, PSPH by diaphorase and resazurin dye based fluorescence assay
in vitro = conditions: PAMPA, pH 5
[17] = target: T2, D-3-phosphoglycerate dehydrogenase (Homo sapiens); test: Inhibition of PHGDH-mediated serine synthesis in human Carney cells in serine free medium at 1 to 40 uM preincubated for […] followed by 13C6 labelled glucose addition and measured after 2 hrs by LC/MS analysis based 13C6-Glucose tracing assay relative control; format: cell-based
[18] = Effect on pyruvate level in human Carney cells in serine free medium assessed as 13C-labeling of pyruvate at 1 to 40 uM preincubated for 1 hr followed by 13C6 labelled glucose addition and measured after 2 hrs by LC/MS analysis; format: ADME, cell-based; method in brief: as §2
[19] = target: T2, D-3-phosphoglycerate dehydrogenase (Homo sapiens); test: Inhibition of PHGDH-mediated serine synthesis in human Carney cells in serine free medium at 40 uM preincubated for 1 hr followed by 13C6 labelled glucose addition and measured after 2 hrs by LC/MS analysis based 13C6-Glucose tracing assay relative control; format: cell-based; method in brief: as §1
[20] = target: T2, D-3-phosphoglycerate dehydrogenase (Homo sapiens); test: Inhibition of PHGDH-mediated serine synthesis in human Carney cells in serine free medium preincubated for 1 hr followed by 13C6 labelled glucose addition and measured after 2 hrs by LC/MS analysis based 13C6-Glucose tracing assay relative control; format: cell-based; method in brief: as §1
[21] = target: T3, D-3-phosphoglycerate dehydrogenase; test: Inhibition of PHGDH (unknown origin)
[22] = Apparent permeability across apical to basolateral side in MDCK cells overexpressing MDR1; format: ADME, cell-based, Canis lupus familiaris; conditions: dog
[23] = Lipophilicity, log D of the compound at pH 7.4 by HPLC analysis; format: physicochemical; conditions: buffer
[24] = Efflux ratio of apparent permeability across basolateral to apical over apical to basolateral side in MDCK cells overexpressing MDR1; format: ADME, cell-based, Canis lupus familiaris; conditions: dog

Chain of Isocitrate dehydrogenase [NADP] cytoplasmic (O75874 whole entry): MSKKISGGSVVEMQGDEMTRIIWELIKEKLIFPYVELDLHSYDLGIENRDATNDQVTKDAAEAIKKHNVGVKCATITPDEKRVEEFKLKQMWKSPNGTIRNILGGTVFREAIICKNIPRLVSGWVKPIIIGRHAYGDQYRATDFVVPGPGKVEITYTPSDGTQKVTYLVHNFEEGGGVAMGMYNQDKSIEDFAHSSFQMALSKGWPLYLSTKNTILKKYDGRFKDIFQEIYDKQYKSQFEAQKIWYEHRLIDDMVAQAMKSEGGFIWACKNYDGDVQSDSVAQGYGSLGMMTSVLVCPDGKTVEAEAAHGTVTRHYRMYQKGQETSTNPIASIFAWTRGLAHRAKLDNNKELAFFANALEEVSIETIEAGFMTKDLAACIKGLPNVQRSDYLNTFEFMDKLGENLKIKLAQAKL

With Cn1c(C(=O)NC2(c3ccc(C(C(=O)O)c4cccnc4)cc3)COC2)cc2c(Cl)c(Cl)ccc21 (racemic) the IC50 [1] was greater than 10 µM, the inhibition [2] was 90% and the IC50 [3] was greater than 10 µM. For the same compound, the Activity [4] was “Non-Toxic”, the Activity (Homo sapiens) was “Active” and the Activity [5] was “Non-Toxic”.
Cn1c(C(=O)NC2(c3ccc(C(=O)O)nc3)COC2)cc2c(Cl)c(Cl)ccc21 showed an IC50 [6] of 22 µM.
With CC(=O)OC(C)OC(=O)C(c1ccc(C2(NC(=O)c3cc4c(Cl)c(Cl)ccc4n3C)COC2)cc1)c1cccnc1 (stereo not given) the IC50 [6] was 1.46 µM, the Activity [7] was “Non-Toxic” and the Activity [8] was “Non-Toxic”. The inhibition [9] was 40%, the Activity (Homo sapiens) was “Active” and the inhibition [10] was less than 100%.
In the case of CCOC(=O)C(c1ccc(C2(NC(=O)c3cc4c(Cl)c(Cl)ccc4n3C)COC2)cc1)c1cccnc1 (stereo not given), the inhibition [2] is reported as 70%, the IC50 [6] is reported as 1.33 µM and the Activity [7] is reported as “Non-Toxic”. For the same compound, the Activity [8] was “Non-Toxic”.
With COc1cc2c(cc1Cl)cc(C(=O)NC(CO)c1ccc(C(=O)O)cc1)n2C (stereo not given) the IC50 [6] was 0.235 µM.
Cn1c(C(=O)NC2(c3ccc([C@@H](O)c4cccnc4)cc3)COC2)cc2c(Cl)c(Cl)ccc21 gave an IC50 [1] greater than 10 µM, an IC50 [6] of 0.37 µM and an IC50 [3] greater than 10 µM. It also gave an IC50 [11] greater than 10 µM.
With O=C1NC[C@@H](COc2cc3[nH]c(C(=O)N[C@H](CO)c4ccc(C(=O)O)cc4)cc3cc2Cl)O1 the IC50 [1] was greater than 10 µM, the inhibition [12] was “inactive” and the Activity [13] was “Non-Toxic”. The inhibition [14] was “Active”, the IC50 [3] was greater than 10 µM and the inhibition [15] was “Active”. For the same compound, the IC50 [11] was greater than 10 µM.
Compound Cn1c(C(=O)NC2(c3ccc(CO)cc3)COC2)cc2c(Cl)c(Cl)ccc21 has an IC50 [6] of 1.58 µM.
COc1cc2c(cc1Cl)cc(C(=O)NC(CN)c1ccc(C(=O)O)cc1)n2C (stereo not given) gave an IC50 [6] of 23.4 µM.
Work on Cn1c(CNC2(c3ccc(C(=O)O)cc3)COC2)cc2c(Cl)c(Cl)ccc21 yielded an IC50 [6] of 209 µM.
In the case of Cn1c(C(=O)NC2(c3ccc(CC(=O)NS(C)(=O)=O)cc3)COC2)cc2c(Cl)c(Cl)ccc21, the IC50 [16] is reported as 0.439 µM.
Compound Cn1c(C(=O)NC2(c3ccc([C@H](O)c4cccnc4)cc3)COC2)cc2c(Cl)c(Cl)ccc21 has an IC50 [6] of 0.99 µM.
Work on CONC(=O)Cc1ccc(C2(NC(=O)c3cc4c(Cl)c(Cl)ccc4n3C)COC2)cc1 yielded an IC50 [6] of 0.287 µM.
For Cn1c(C(=O)NC2(c3ccc(C(=O)O)c(F)c3)COC2)cc2c(Cl)c(Cl)ccc21, the IC50 [16] was 0.037 µM and the Papp at 10 µM (in vitro) was 15.2 ×10⁻⁶ cm/s.
With Cn1c(C(=O)NC2(c3ccc(C(=O)O)cc3)COC2)cc2c(Cl)c(Cl)ccc21 the inhibition [17] was “Active”, the Activity [18] was “Non-Toxic” and the Activity [13] was “Non-Toxic”. For the same compound, the inhibition [19] was 100%, the inhibition [2] was 40% and the inhibition [20] was “Dose-dependent effect”.
For C#CSc1c(NC(=O)c2ccco2)sc(C(=O)OCC)c1C, the IC50 [21] was 33 µM.
COc1cc2c(cc1Cl)cc(C(=O)N[C@H](C)c1ccc(C(=O)O)cc1)n2C gave a Papp [22] of 1.4 ×10⁻⁶ cm/s, a logD [23] of 1.67 and an IC50 [6] of 0.235 µM. The Ratio [24] was 1.3.
Compound Cn1c(C(=O)NC2(c3ccc(C(CC(=O)O)c4cccnc4)cc3)COC2)cc2c(Cl)c(Cl)ccc21 (stereo not given) has an IC50 [16] of 0.025 µM.
In the case of Cn1c(C(=O)NC2(c3ccc(CC(=O)O)c(F)c3)COC2)cc2c(Cl)c(Cl)ccc21, the IC50 [16] is reported as 0.034 µM.
